Data as given in ChEMBL document CHEMBL1629575, “Clinical outcomes, safety, and pharmacokinetics of OPT-80 in a phase 2 trial with patients with Clostridium difficile infection” (Antimicrob Agents Chemother, 2009).
In brackets after ≈: the same amount, converted by molar mass.

Key:
[1] = tested on: Plasma; test: Drug level in clostridium difficile infected patient plasma assessed as OP-1118 metabolite level at 400 […], po every 12 hrs for 10 days by RP-HPLC/MS; format: ADME, organism-based; set-up: route oral; settings: human, in vivo
Method in brief: (§1)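 Plasma was sampled 0.5 h before and 2 h after dosing on the first and last days of the 10-day oral regimen. Samples were methanol-acetic acid precipitated with OP-1393 internal standard, C18 solid-phase extracted, and analysed by RP-HPLC (40°C column) with tandem quadrupole MS. Assay range was 5 to 1,000 ng/ml for parent and OP-1118.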

[2] = Drug level in clostridium difficile infected patient feces assessed as OP-1118 metabolite level at 200 […], po every 12 hrs for 10 days by RP-HPLC/MS; format: ADME, organism-based; set-up: route oral; settings: human, in vivo
Method in brief: (§2)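 The complete 24-h stool output was collected on day 10 (or the final dosing day if treatment stopped early) and frozen at −80°C. Stool was homogenized in acetonitrile-acetic acid, diluted with acetonitrile, spiked with OP-1393 internal standard, and analysed by RP-HPLC-MS/MS. The assay standard range for parent was 10 to 2,000 ng/ml. Results are reported as mean ± SD in μg/g.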

[3] = tested on: Plasma; test: Drug level in clostridium difficile infected patient plasma assessed as OP-1118 metabolite level at 100 […], po every 12 hrs for 10 days by RP-HPLC/MS; format: ADME, organism-based; set-up: route oral; settings: human, in vivo; method in brief: as §1
[4] = tested on: Plasma; test: Drug level in clostridium difficile infected patient plasma assessed as OP-1118 metabolite level at 200 […], po every 12 hrs for 10 days by RP-HPLC/MS; format: ADME, organism-based; set-up: route oral; settings: human, in vivo; method in brief: as §1
[5] = Drug level in clostridium difficile infected patient feces assessed as OP-1118 metabolite level at 400 […], po every 12 hrs for 10 days by RP-HPLC/MS; format: ADME, organism-based; set-up: route oral; settings: human, in vivo; method in brief: as §2
[6] = Drug level in clostridium difficile infected patient feces assessed as OP-1118 metabolite level at 100 […], po every 12 hrs for 10 days by RP-HPLC/MS; format: ADME, organism-based; set-up: route oral; settings: human, in vivo; method in brief: as §2
[7] = tested on: Clostridioides difficile; test: Antimicrobial activity against Clostridium difficile; format: functional
[8] = tested on: Clostridioides difficile; test: Antimicrobial activity against Clostridium difficile infected in patient assessed as percentage of patient require further treatment at 200 […], po every 12 hrs for 10 days; format: functional
Method in brief: (§3)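 Phase 2 open-label randomized dose-ranging trial; adults with mild to moderate CDI (primary episode or first relapse, positive toxin by EIA or cytotoxicity assay), oral dosing for 10 days. Clinical failure was defined as the need for additional therapy during the treatment period. Failures underwent C. difficile culture and toxin testing.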

[9] = tested on: Clostridioides difficile; test: Antimicrobial activity against Clostridium difficile infected in patient assessed as resolving of diarrhea after 10 days at 200 […], po every 12 hrs for 10 days; format: functional
Method in brief: (§4)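 Open-label randomized phase 2 trial in mild to moderate CDI patients, oral dosing over a 10-day regimen. Resolution of diarrhea was defined as the first day with one or two non-watery, non-loose stools in 24 h, sustained through treatment up to study day 10. Time to resolution was counted from the first dose.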

[10] = tested on: Clostridioides difficile; test: Antimicrobial activity against Clostridium difficile infected in patient assessed as resolution of diarrhea on day 10 at 200 […], po every 12 hrs for 10 days; format: functional; method in brief: as §4
[11] = tested on: Clostridioides difficile; test: Antimicrobial activity against Clostridium difficile infected in patient assessed as complete relief of clostridium difficile associated diarrhea symptom in patient at 400 […], po every 12 hrs for 10 days; format: functional
[12] = tested on: Clostridioides difficile; test: Antimicrobial activity against Clostridium difficile infected in patient assessed as percentage of patient require further treatment at 100 […], po every 12 hrs for 10 days; format: functional; method in brief: as §3
[13] = tested on: Clostridioides difficile; test: Antimicrobial activity against Clostridium difficile infected in patient assessed as percentage of patient require no further treatment at 200 […], po every 12 hrs for 10 days; format: functional; method in brief: as §3
[14] = tested on: Clostridioides difficile; test: Antimicrobial activity against Clostridium difficile infected in patient assessed as percentage of patient require further treatment at 400 […], po every 12 hrs for 10 days; format: functional; method in brief: as §3
[15] = Drug level in clostridium difficile infected patient feces at 200 […], po every 12 hrs for 10 days by RP-HPLC/MS; format: ADME, organism-based; set-up: route oral; settings: human, faeces, read-out: Activity; method in brief: as §2
[16] = Drug level in clostridium difficile infected patient plasma at 100 […], po every 12 hrs for 10 days by RP-HPLC/MS; format: ADME, organism-based; set-up: route oral; settings: human, read-out: Activity; method in brief: as §1
[17] = tested on: Clostridioides difficile; test: Antimicrobial activity against Clostridium difficile infected in patient assessed as resolution of diarrhea on day 10 at 400 […], po every 12 hrs for 10 days; format: functional; method in brief: as §4
[18] = Drug level in clostridium difficile infected patient plasma at 400 […], po every 12 hrs for 10 days by RP-HPLC/MS; format: ADME, organism-based; set-up: route oral; settings: human, read-out: Activity; method in brief: as §1
[19] = tested on: Clostridioides difficile; test: Antimicrobial activity against Clostridium difficile infected in patient assessed as clinical failure at 400 […], po every 12 hrs for 10 days; format: functional; method in brief: as §3
[20] = tested on: Clostridioides difficile; test: Antimicrobial activity against Clostridium difficile infected in patient assessed as recurrence of diarrhea within 6 weeks after treatment at 200 mg/kg, po every 12 hrs for 10 days; format: functional
[21] = tested on: Clostridioides difficile; test: Antimicrobial activity against Clostridium difficile infected in patient assessed as complete relief of clostridium difficile associated diarrhea symptom in patient at 200 […], po every 12 hrs for 10 days; format: functional
[22] = tested on: Clostridioides difficile; test: Antimicrobial activity against Clostridium difficile infected in patient assessed as incomplete relief of clostridium difficile associated diarrhea symptom in patient at 200 […], po every 12 hrs for 10 days; format: functional
[23] = tested on: Clostridioides difficile; test: Antimicrobial activity against Clostridium difficile infected in patient assessed as incomplete relief of clostridium difficile associated diarrhea symptom in patient at 400 […], po every 12 hrs for 10 days; format: functional
[24] = tested on: Clostridioides difficile; test: Antimicrobial activity against Clostridium difficile infected in patient assessed as resolving of diarrhea after 10 days at 100 […], po every 12 hrs for 10 days; format: functional; method in brief: as §4
[25] = tested on: Clostridioides difficile; test: Antimicrobial activity against Clostridium difficile infected in patient assessed as percentage of patient require no further treatment at 100 […], po every 12 hrs for 10 days; format: functional; method in brief: as §3
[26] = tested on: Clostridioides difficile; test: Antimicrobial activity against Clostridium difficile infected in patient assessed as complete relief of clostridium difficile associated diarrhea symptom in patient at 100 […], po every 12 hrs for 10 days; format: functional
[27] = tested on: Clostridioides difficile; test: Antimicrobial activity against Clostridium difficile infected in patient assessed as clinical failure at 200 […], po every 12 hrs for 10 days; format: functional; method in brief: as §3
[28] = tested on: Plasma; test: Drug level in clostridium difficile infected patient plasma at 200 […], po every 12 hrs for 10 days by RP-HPLC/MS; format: ADME, organism-based; set-up: route oral; settings: human, in vivo; method in brief: as §1
[29] = tested on: Clostridioides difficile; test: Antimicrobial activity against Clostridium difficile infected in patient assessed as percentage of patient require no further treatment at 400 […], po every 12 hrs for 10 days; format: functional; method in brief: as §3
[30] = tested on: Clostridioides difficile; test: Antimicrobial activity against Clostridium difficile infected in patient assessed as incomplete relief of clostridium difficile associated diarrhea symptom in patient at 100 […], po every 12 hrs for 10 days; format: functional
[31] = tested on: Clostridioides difficile; test: Antimicrobial activity against Clostridium difficile infected in patient assessed as resolution of diarrhea on day 10 at 100 […], po every 12 hrs for 10 days; format: functional; method in brief: as §4
[32] = Drug level in clostridium difficile infected patient feces at 100 […], po every 12 hrs for 10 days by RP-HPLC/MS; format: ADME, organism-based; set-up: route oral; settings: human, faeces, read-out: Activity; method in brief: as §2
[33] = tested on: Clostridioides difficile; test: Antimicrobial activity against Clostridium difficile infected in patient assessed as recurrence of diarrhea within 6 weeks after treatment at 100 […], po every 12 hrs for 10 days; format: functional
[34] = tested on: Clostridioides difficile; test: Antimicrobial activity against Clostridium difficile infected in patient assessed as resolving of diarrhea after 10 days at 400 […], po every 12 hrs for 10 days; format: functional; method in brief: as §4
[35] = tested on: Clostridioides difficile; test: Antimicrobial activity against Clostridium difficile infected in patient assessed as clinical failure at 100 […], po every 12 hrs for 10 days; format: functional; method in brief: as §3
[36] = tested on: Clostridioides difficile; test: Antimicrobial activity against Clostridium difficile infected in patient assessed as recurrence of diarrhea within 6 weeks after treatment at 400 mg/kg, po every 12 hrs for 10 days; format: functional
[37] = Drug level in clostridium difficile infected patient feces at 400 […], po every 12 hrs for 10 days by RP-HPLC/MS; format: ADME, organism-based; set-up: route oral; settings: human, faeces, read-out: Activity; method in brief: as §2

CCc1c(Cl)c(O)c(Cl)c(O)c1C(=O)O[C@H]1[C@H](O)[C@H](OC)[C@H](OC/C2=C\C=C\C[C@H](O)/C(C)=C/[C@H](CC)[C@@H](O[C@@H]3OC(C)(C)[C@@H](O)[C@H](O)[C@@H]3O)/C(C)=C/C(C)=C/C[C@@H]([C@@H](C)O)OC2=O)O[C@@H]1C
Activity [1]: 402.3 ng/mL
Activity [2]: 430 µg/g
Activity [3]: 77.2 ng/mL
Activity [4]: 154.3 ng/mL
Activity [5]: 760 µg/g
Activity [6]: 393 µg/g

CN[C@H](CC(C)C)C(=O)N[C@H]1C(=O)N[C@@H](CC(N)=O)C(=O)N[C@H]2C(=O)N[C@H]3C(=O)N[C@H](C(=O)N[C@H](C(=O)O)c4cc(O)cc(O)c4-c4cc3ccc4O)[C@H](O)c3ccc(c(Cl)c3)Oc3cc2cc(c3O[C@@H]2O[C@H](CO)[C@@H](O)[C@H](O)[C@H]2O[C@H]2C[C@](C)(N)[C@H](O)[C@H](C)O2)Oc2ccc(cc2Cl)[C@H]1O [VANCOMYCIN]
MIC90 [7]: 2 µg/mL (≈ 1.38 µM)

Cc1ncc([N+](=O)[O-])n1CCO [METRONIDAZOLE]
MIC90 [7]: 0.5 µg/mL (≈ 2.92 µM)

CCc1c(Cl)c(O)c(Cl)c(O)c1C(=O)O[C@H]1[C@H](O)[C@H](OC)[C@H](OC/C2=C\C=C\C[C@H](O)/C(C)=C/[C@H](CC)[C@@H](O[C@@H]3OC(C)(C)[C@@H](OC(=O)C(C)C)[C@H](O)[C@@H]3O)/C(C)=C/C(C)=C/C[C@@H]([C@@H](C)O)OC2=O)O[C@@H]1C [FIDAXOMICIN]
Activity [8]: 12.5%
Activity [9]: 7%
Activity [10]: 80%
Activity [11]: 86.7%
Activity [12]: 12.5%
Activity [13]: 18.8%
Activity [14]: 0%
concentration at 10 days [15]: 442000 ng/g
concentration at 10 days [16]: 12.3 ng/mL
Activity [17]: 94%
concentration at 10 days [18]: 84.9 ng/mL
Activity [19]: 0%
Activity [20]: 0%
Activity [21]: 50%
Activity [22]: 37.5%
Activity [23]: 13.3%
Activity [24]: 14%
MIC90 [7]: 0.125 µg/mL (≈ 0.118 µM)
Activity [25]: 31.3%
Activity [26]: 37.5%
Activity [27]: 13%
Activity [28]: 9.37e-05 mg/mL
Activity [29]: 13.3%
Activity [30]: 56.3%
Activity [31]: 71%
concentration at 10 days [32]: 256000 ng/g
Activity [33]: 8.3%
Activity [34]: 6%
Activity [35]: 14%
Activity [36]: 6.3%
concentration at 10 days [37]: 1.43e+06 ng/g
